In ChEMBL document CHEMBL1148371, “Sulfonyl-containing aldophosphamide analogues as novel anticancer prodrugs targeted against cyclophosphamide-resistant tumor cell lines” (J Med Chem, 2004):

Experiments:
[1] = system: V79; experiment: In vitro cytotoxicity against V-79 chinese hamster lung fibroblasts (3 hr drug exposure time) by clonogenic assay; assay type: functional, cell-based; conditions: Cricetulus griseus, V79, 3 h
Procedure, shortened: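 Subcloned V-79 cells in MEM with 10% heat-inactivated FBS were used. 500 log-phase cells per dish were seeded and left 12–15 h. Cells were exposed to drug or solvent for 3 h at 37 °C, rinsed with HBSS, and grown 5–6 days. Colonies were fixed with EtOH, stained with crystal violet and counted against solvent control. IC50 (50% loss of clonogenic survival) came from the semilog concentration–survival plot; three experiments.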

[2] = Half life period in phosphate buffer (0.2 M); assay type: ADME
[3] = system: P388; experiment: In vivo antitumor activity against P388/0 (wild) leukemia in mice measured by increase in life span after 100 mg/kg compound administration; assay type: functional; conditions: Mus musculus
Procedure, shortened: (§1)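 CD2F1 mice (24–26 g) were implanted ip with 10^6 P388/0 or P388/CPA leukemia cells on day 0. A single ip dose (100, 200 or 400 mg/kg) in saline or saline–Tween 80 was given on day 1; vehicle controls were included. Five mice were used per dose. Survival was followed for 33 days against untreated controls and reported as % increase in life span and number of long-term survivors.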

[4] = In vivo antitumor activity against P388/0 (wild) leukemia in mice measured by increase in life span after 200 mg/kg compound administration; Toxic; assay type: toxicity, organism-based; design: dose 200 mg/kg; conditions: mouse; procedure, shortened: as §1
[5] = system: P388; experiment: In vivo antitumor activity against P388/0 (wild) leukemia in mice measured by increase in life span after 200 mg/kg compound administration; assay type: functional; conditions: Mus musculus; procedure, shortened: as §1
[6] = system: P388/CPA; experiment: In vivo antitumor activity against P388/CPA leukemia (resistant) in mice measured by increase in life span after 200 mg/kg compound administration; assay type: functional; conditions: Mus musculus; procedure, shortened: as §1
[7] = Half life period in human plasma using phosphate buffer (0.08 M); assay type: ADME, cell-free
[8] = Half life period in phosphate buffer (0.08 M); assay type: ADME
Procedure, shortened: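 Prodrug was incubated in 0.08 M phosphate buffer pH 7.4 at 37 °C with shaking, mostly at 3–9 mM (0.8 or 0.3 mM for some). Incubation was stopped with 2.0 M acetate pH 5.0 plus EtOH. Parent compound was quantified by silica TLC (UV 254 nm or NBP stain) and densitometry against a zero-time control. kobs came from the ln(% remaining) versus time slope; t1/2 = 0.693/kobs.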

[9] = system: P388/CPA; experiment: In vivo antitumor activity against P388/CPA leukemia in mice (resistant) measured by increase in life span after 100 mg/kg compound administration; assay type: functional; conditions: Mus musculus; procedure, shortened: as §1
[10] = system: P388/CPA; experiment: In vivo antitumor activity against P388/CPA leukemia (resistant) in mice measured by increase in life span after 400 mg/kg compound administration; assay type: functional; conditions: Mus musculus; procedure, shortened: as §1
[11] = system: P388; experiment: In vivo antitumor activity against P388/0 (wild) leukemia in mice measured by increase in life span after 400 mg/kg compound administration; assay type: functional; conditions: Mus musculus; procedure, shortened: as §1
[12] = system: P388; experiment: Number of long-term (33-day) survival P388/0 (wild) leukemia mice (5) after 400 mg/kg compound administration; assay type: functional, Mus musculus; procedure, shortened: as §1
[13] = In vivo antitumor activity against P388/CPA leukemia (resistant) in mice measured by increase in life span after 400 mg/kg compound administration; Toxic; assay type: toxicity, organism-based; design: dose 400 mg/kg; conditions: mouse; procedure, shortened: as §1
[14] = In vivo antitumor activity against P388/0 (wild) leukemia in mice measured by increase in life span after 400 mg/kg compound administration; Toxic; assay type: toxicity, organism-based; design: dose 400 mg/kg; conditions: mouse; procedure, shortened: as §1

Structure (SMILES) | IC50 [1] | half-life [2] | ILS at 100 mg/kg [3] | ILS [4] | ILS at 200 mg/kg [5] | ILS at 200 mg/kg [6] | half-life [7] | half-life [8] | ILS at 100 mg/kg [9] | ILS at 400 mg/kg [10] | ILS at 400 mg/kg [11] | Number [12] | ILS [13] | ILS [14]
CSCCO | 69.1 µM | – | – | – | – | – | – | – | – | – | – | – | – | –
O=P(O)(NCCCl)NCCCl [PALIFOSFAMIDE] | 60.9 µM | 1 h | 92% | Toxic | – | – | – | – | – | – | – | – | – | –
CS(=O)(=O)CCOP(=O)(N(CCCl)CCCl)N(CCCl)CCCl | 24.1 µM | – | 10% | – | 10% | 28% | 1.6 h | 7.2 h | 12% | 60% | 30% | – | – | –
CS(=O)(=O)CCOc1ccc([N+](=O)[O-])c([N+](=O)[O-])c1 | 69.1 µM | – | – | – | – | – | – | – | – | – | – | – | – | –
O=P(NCCCl)(NCCCl)OCCS(=O)(=O)c1ccccc1 | 13.9 µM | – | 33% | – | 33% | 28% | 2.6 h | 6.4 h | 20% | 60% | 33% | – | – | –
CSCC(OP(=O)(N(CCCl)CCCl)N(CCCl)CCCl)c1ccccc1 (stereo not given) | 69.1 µM | – | – | – | – | – | – | – | – | – | – | – | – | –
Cc1ccc(S(=O)(=O)CCOP(N)(=O)N(CCCl)CCCl)cc1 (stereo not given) | 11.5 µM | – | 20% | – | 50% | 28% | 4.8 h | 12.8 h | 28% | 44% | 90% | – | – | –
CSCCOc1ccc([N+](=O)[O-])c([N+](=O)[O-])c1 | 69.1 µM | – | – | – | – | – | – | – | – | – | – | – | – | –
Cc1ccc(SCCOP(N)(=O)N(CCCl)CCCl)cc1 (stereo not given) | 69.1 µM | – | – | – | – | – | – | – | – | – | – | – | – | –
Cc1ccc(SCCO)cc1 | 69.1 µM | – | – | – | – | – | – | – | – | – | – | – | – | –
CS(=O)(=O)CCOP(=O)(NCCCl)NCCCl | 68 µM | – | 33% | – | 52% | 84% | 2.2 h | 6.4 h | 20% | 108% | 100% | 1 | – | –
O=[N+]([O-])c1ccc(S(=O)(=O)CCOP(=O)(N(CCCl)CCCl)N(CCCl)CCCl)cc1 | 1.8 µM | – | 100% | – | 120% | 68% | 0.37 h | 0.69 h | 84% | – | – | – | Toxic | Toxic
CS(=O)(=O)CC(OP(=O)(N(CCCl)CCCl)N(CCCl)CCCl)c1ccccc1 (stereo not given) | 15.2 µM | – | 10% | – | 20% | 20% | 1 h | 1.8 h | 4% | 60% | 20% | – | – | –
O=[N+]([O-])c1ccc(S(=O)(=O)CCOP(=O)(NCCCl)NCCCl)cc1 | 2.1 µM | – | 71% | – | 138% | 92% | < 0.01 h | 0.08 h | 60% | – | – | – | Toxic | Toxic
Cc1ccc(S(=O)(=O)CCOP(=O)(NCCCl)NCCCl)cc1 | 9.5 µM | – | 23% | – | 14% | 12% | 4.4 h | 12.1 h | 4% | 36% | 23% | – | – | –
CSCCOP(=O)(N(CCCl)CCCl)N(CCCl)CCCl | 69.1 µM | – | – | – | – | – | – | – | – | – | – | – | – | –
O=[N+]([O-])c1ccc(SCCO)cc1 | 69.1 µM | – | – | – | – | – | – | – | – | – | – | – | – | –
